Assay outcomes from PubChem.
GRK2 inh: inhibitors of human GRK2 displacing RNA aptamer; P25098; bead flow cytometry, FAM-aptamer displacement from GRK2; inhibition of aptamer binding, % at 10 µM; actives 0.59% (n = 330,000); AID 488847;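 active = inhibition of aptamer binding above 40%, roughly 3 SD of noise, on plates passing a quality check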;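 note: median bead fluorescence of bound FAM aptamer so fluorescent compounds give negative values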
LMPTP block: LMPTP (human) inhibition; recombinant LMPTP-A, OMFP fluorogenic substrate, fluorescence intensity; actives 0.22% (n = 360,000); inhibition, % at 20 µM; AID 651560;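 active = compounds that cut the enzyme signal by at least half of the control window in the single-dose screen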
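Test system: LMPTP-A, protein tyrosine phosphatase of low molecular weight; Input: 0.625 nM enzyme; Incubation: 50 min dark incubation at room temperature; Signal: endpoint fluorescence intensity from OMFP dephosphorylation; Read-out basis: % inhibition versus control wells.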
Scp1 inh: inhibitors of human Scp-1 phosphatase; inhibition, % at 20 µM; actives 0.88% (n = 340,000); Recombinant Scp1, phosphopeptide, malachite green phosphate absorbance; Q9GZU7;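 active = inhibition above about 50% at 20 µM, limit read from the data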
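assay system = SCP-1 phosphatase catalytic domain, residues 76-261 | buffer or medium = 50 mM Tris acetate pH 5.5, 0.005% Tween-20, 10 mM MgCl2 | incubation = enzyme reaction 45 min at room temperature, colour 5 min, stabilisation 30 min | signal = Phosphate-binding colour reagent, absorbance read at 630 nm | measure = % inhibition at 20 µM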
STEP inh: inhibitors of human striatal-enriched phosphatase STEP | P54829 | recombinant STEP, OMFP fluorogenic substrate, fluorescence | inhibition, % at 20 µM | actives 0.25% (n = 360,000);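 active = inhibition at 20 µM, scaled per plate between control wells, above about 37%, limit read from the data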
Target sequence (P54829 whole entry, looked up): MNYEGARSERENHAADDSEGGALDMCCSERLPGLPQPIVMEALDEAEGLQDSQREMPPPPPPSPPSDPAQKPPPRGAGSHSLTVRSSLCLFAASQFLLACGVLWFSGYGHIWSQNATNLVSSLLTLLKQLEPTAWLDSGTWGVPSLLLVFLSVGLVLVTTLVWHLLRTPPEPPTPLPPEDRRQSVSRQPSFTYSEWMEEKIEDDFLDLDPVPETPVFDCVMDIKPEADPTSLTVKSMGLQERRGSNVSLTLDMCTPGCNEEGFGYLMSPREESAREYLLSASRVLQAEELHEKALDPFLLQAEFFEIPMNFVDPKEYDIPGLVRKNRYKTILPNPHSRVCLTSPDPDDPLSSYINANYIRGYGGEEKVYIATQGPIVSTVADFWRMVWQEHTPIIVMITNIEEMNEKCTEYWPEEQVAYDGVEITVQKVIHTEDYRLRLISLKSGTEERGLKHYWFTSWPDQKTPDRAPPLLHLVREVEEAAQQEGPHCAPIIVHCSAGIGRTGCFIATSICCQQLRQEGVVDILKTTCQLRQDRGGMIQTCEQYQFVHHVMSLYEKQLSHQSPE
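Assay system: isolated STEP enzyme. Buffer or medium: pH 6.0 Bis-Tris with DTT and Tween 20. Also added: fluorogenic phosphatase substrate OMFP at 25 µM final. Dosing: 20 µM, 1% DMSO. Timing: 20 min reaction, room temperature, in the dark. Measured by: fluorescence intensity, excitation 480 nm, emission 540 nm. Evaluation: normalized % inhibition.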
SUMO1 PPI mod: SUMO1-SIM interaction modulation. inhibition, % at 20 µM. AID 602429. SUMO1 binding to a labelled peptide, TR-FRET, 1 h. P63165. actives 0.33% (n = 360,000); in the data active = inhibition above about 37%
DNMT1 block: inhibitors of human DNMT1 | AID 588458 | inhibition (reported as % activation of signal), % at 10 µM | actives 0.83% (n = 360,000) | DNMT1 molecular beacon, Hinp1I cleavage, fluorescence; in the data active = inhibition above about 50%
Scp-1 conf: confirmation of human Scp-1 phosphatase inhibitors | shares compounds with Scp1 inh | recombinant SCP-1 catalytic domain, phosphate release, malachite green absorbance | inhibition, % at 20 µM | actives 61% (n = 2,500)
MG interference: counter-screen for Scp-1 inhibitors: colorimetric interference; shares compounds with Scp1 inh; Colorimetric interference counterscreen, malachite green absorbance 630 nm; apparent inhibition (interference), % at 20 µM; 2,500 tested, under 10 active; AID 540313;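 note: compounds added after enzyme reaction finished so only phosphate colour detection is probed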
Scp1 DSF: Scp-1 (human) binding by thermal shift | shares compounds with Scp1 inh | Recombinant SCP1, Sypro Orange thermal shift Tm | thermal shift relative to vanadate control, % at 40 µM | actives 25% (n = 1,500);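 active = substances whose mean melting-temperature shift, as a percentage of the reference inhibitor's shift, reaches about 5.3%, limit read from the data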
Hits are given with their value; n = inactive; x = no result shown. The list is not random: actives were taken first. Their share in the collection is about 2.1%.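 Rule for the calls, unless noted: active = inhibition of at least 30% at 20 µM; inactive = the rest.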

SMILES | GRK2 inh | LMPTP block | Scp1 inh | STEP inh | SUMO1 PPI mod | DNMT1 block | Scp-1 conf | MG interference | Scp1 DSF
Cc1ccc(NC(=O)c2ccc3nc[nH]c3c2)nc1 | n | n | 56.9 | n | n | n | 43.7 | n | n
O=[N+]([O-])c1ccc(C(O)CN2CCN(c3ccccc3)CC2)cc1 (stereo not given) | n | n | n | n | n | n | x | x | x
CCc1ccc(-n2cccc2/C=C2/C(=N)N3C(=NC2=O)SN=C3S(C)(=O)=O)cc1 | n | n | n | n | n | n | x | x | x
Cc1ccccc1C(=O)Nc1ccc(C(=O)N/N=C/c2ccc(F)cc2)cc1 | n | n | 91 | n | n | n | n | n | x
Nc1nc(=O)n(C2CC(O)C(CO)O2)cc1F (stereo not given) | x | n | n | n | n | n | n | n | x
COc1ccc(S(=O)(=O)NCCC(=O)NC2CCCCC2C)cc1[N+](=O)[O-] (stereo not given) | n | n | 56 | n | n | n | 46 | n | 5.3
COc1ccc(CCn2c(C(C)C)nc3c(c(=O)c4ccccc4n3C)c2=O)cc1 | n | n | 59 | n | n | n | n | n | x
CN(c1c[nH]c(=O)[nH]c1=O)C1CCCCC1 | n | n | n | n | n | n | x | x | x
NC(=O)CC(NC(=O)c1ccc(Br)cc1)c1ccc(NCc2ccc(F)cc2)c([N+](=O)[O-])c1 (stereo not given) | n | n | n | n | n | n | x | x | x
C=CCn1c(N)cc(=O)nc1SC(C)C(=O)Nc1cccc2ccccc12 (stereo not given) | n | n | n | n | n | n | n | n | x
CCCCCCCCN1C(=O)[C@H](CC(=O)N2CCN(C(=O)C3CC3)CC2)C[C@@]2(C(=O)OC)CC(C)(C)CC=C12 | x | n | x | x | n | x | x | x | x
Cc1coc2c(C)c3oc(=O)c(CCC(=O)N[C@@H](C)C(=O)N[C@@H](Cc4ccccc4)C(=O)O)c(C)c3cc12 | n | n | 104 | 44 | n | n | 64 | n | n
Cc1cc(C)cc(N(CCC#N)C(=O)COC(=O)c2ccc(OCc3c(C)noc3C)cc2)c1 | n | n | 51 | n | n | n | n | n | x
CN(CC(=O)Nc1ccc(OC(F)(F)F)cc1)C(=O)c1ccccc1SCC(=O)N1CCCC1 | x | n | n | n | n | n | x | x | x
C#CCN(C[C@@H]1[C@@H](OC(=O)Nc2cccs2)[C@@H](OC(=O)Nc2cccs2)Cn2c(=O)n(CCCCCC)c(=O)n21)S(=O)(=O)c1ccc(C)cc1 | x | n | x | n | n | n | x | x | x
Nc1sccc1C(=O)NCCN1CCOCC1 | x | n | x | x | n | x | x | x | x
CCCc1ccc(C(=O)NC(=O)c2ccccc2O)cc1 | n | n | 67 | 48 | n | n | 89 | n | n
FC(F)(F)C1=NNC(c2ccc3ccccc3c2)=NN1 | x | n | x | n | n | n | x | x | x
Cc1ccc2c(=O)cc(C(=O)NCCc3ccc(S(N)(=O)=O)cc3)oc2c1 | n | n | 95 | n | n | n | 70 | n | n
Cc1ccc(S(=O)(=O)N2C[C@H]3C(=O)C[C@@H](c4cccs4)N(S(=O)(=O)c4ccc(C)cc4)[C@H]3C[C@H]2c2ccccc2)cc1 | x | n | x | n | n | n | x | x | x
O=C(c1ccc(Cl)cc1Cl)N1CCC(c2nc3c(nnn3Cc3ccco3)c(=O)[nH]2)CC1 | n | n | n | n | n | n | x | x | x
COc1ccccc1S(=O)(=O)N(C)C[C@@H]1OCc2cnnn2CCCC(=O)N([C@H](C)CO)C[C@@H]1C | x | n | x | n | n | n | x | x | x
CCC1(c2ccccc2)NC(=O)N(CC(=O)NNC(=O)COc2ccc(Cl)cc2C)C1=O (stereo not given) | n | n | n | n | n | n | n | n | x
CCc1c(Cl)nc(N)nc1Nc1ccccc1Cl | x | n | n | n | n | n | x | x | x
O=C(Nc1ccccc1C(=O)N1CCCCCC1)c1ccccc1 | n | n | 58 | n | n | n | n | n | x
CC1(C(=O)NCc2cccnc2)CCN1C(=O)c1cccc(F)c1 (stereo not given) | x | n | x | n | n | n | x | x | x
